For this test, the target named is Aminopeptidase N (Plasmodium falciparum (isolate 3D7)) (UniProt O96935). As to the kind of experiment: inhibition of P. falciparum M1 alanyl aminopeptidase – biochemical, QFRET, fluorogenic H-Leu-NHMec substrate, set 3, dose response (AID 624163). The following applies: purified rPFM1AAP, H-Leu-NHMec fluorogenic substrate cleavage; for inhibition: at 100 µM (top of the series). In short, it runs like this:
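Doses: ten twofold doses, 0.2–100 µM; test system: recombinant PfM1AAP enzyme; input: rPfM1AAP enzyme at 5 µg/mL final; schedule: enzyme-substrate-compound incubation 90 min at room temperature; benchmarks: no-enzyme wells; measured by: fluorescence of released NHMec, excitation 370 nm, emission 460 nm; also added: H-Leu-NHMec, 0.1 mM; repeats: each concentration tested in triplicate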

The source made the active and inactive calls.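 The calls were made as follows: active = inhibition of 30% or more at any tested concentration; inactive = the rest.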

As a reminder, the IC50 is the concentration needed to halve the response being measured.

Sequence of Aminopeptidase N (Plasmodium falciparum (isolate 3D7)) (O96935 whole entry, looked up): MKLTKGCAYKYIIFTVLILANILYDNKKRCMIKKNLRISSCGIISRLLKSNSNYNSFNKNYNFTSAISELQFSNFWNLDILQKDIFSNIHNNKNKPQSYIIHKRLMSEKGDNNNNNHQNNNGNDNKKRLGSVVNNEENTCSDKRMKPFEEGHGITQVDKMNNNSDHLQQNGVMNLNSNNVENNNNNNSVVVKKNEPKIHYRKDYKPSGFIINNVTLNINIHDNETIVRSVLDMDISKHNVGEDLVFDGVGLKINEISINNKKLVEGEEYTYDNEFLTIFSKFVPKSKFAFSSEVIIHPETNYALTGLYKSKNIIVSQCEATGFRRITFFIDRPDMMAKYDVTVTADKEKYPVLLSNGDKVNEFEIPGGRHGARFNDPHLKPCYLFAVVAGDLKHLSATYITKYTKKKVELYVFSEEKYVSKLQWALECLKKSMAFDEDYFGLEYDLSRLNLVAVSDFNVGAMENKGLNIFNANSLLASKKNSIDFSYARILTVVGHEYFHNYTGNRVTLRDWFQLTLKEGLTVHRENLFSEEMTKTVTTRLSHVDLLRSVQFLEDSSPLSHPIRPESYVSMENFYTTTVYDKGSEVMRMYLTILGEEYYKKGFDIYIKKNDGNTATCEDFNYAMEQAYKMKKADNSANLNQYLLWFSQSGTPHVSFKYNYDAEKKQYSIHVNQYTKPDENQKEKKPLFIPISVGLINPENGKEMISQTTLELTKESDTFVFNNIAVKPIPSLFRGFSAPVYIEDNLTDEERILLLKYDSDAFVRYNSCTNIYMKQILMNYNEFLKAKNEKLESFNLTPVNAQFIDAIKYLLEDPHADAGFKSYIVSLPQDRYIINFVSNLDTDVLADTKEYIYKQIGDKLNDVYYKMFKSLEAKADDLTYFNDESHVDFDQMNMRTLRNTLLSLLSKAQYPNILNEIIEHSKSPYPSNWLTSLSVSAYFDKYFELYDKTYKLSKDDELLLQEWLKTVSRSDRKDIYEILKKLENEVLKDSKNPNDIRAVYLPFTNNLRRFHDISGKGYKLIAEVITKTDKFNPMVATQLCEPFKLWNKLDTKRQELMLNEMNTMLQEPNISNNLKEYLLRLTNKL

As to `O=C(NCCc1ccc2c(c1)OCO2)C1CCN(S(=O)(=O)c2ccc(Br)cc2)CC1`, the inhibition result was “inactive”.

As for `O=C(NCc1cccc(F)c1)C1CCN(S(=O)(=O)c2ccc(Cl)s2)CC1`, the half-maximal inhibitory concentration (IC50) was 3.98 µM.

Take `O=C(Nc1ccc2c(c1)OCO2)C1CCN(S(=O)(=O)c2cc(Br)c(Br)s2)CC1`: the inhibition result is “inactive”.

Regarding `O=C(NCc1ccc2c(c1)OCO2)C1CCN(S(=O)(=O)c2ccc(Br)s2)CC1`, the IC50 was 1.22 µM.

For `O=C(Nc1ccc2c(c1)OCO2)C1CCN(S(=O)(=O)c2ccc(Br)cc2)CC1`, the inhibition entry was “inactive”.

As for `O=C(NCc1ccc2c(c1)OCO2)C1CCN(S(=O)(=O)c2ccc(Cl)s2)CC1`, the IC50 was 2.83 µM.

As for `O=C(NCc1ccc2c(c1)OCO2)C1CCN(S(=O)(=O)c2sccc2Br)CC1`, the IC50 is 34.3 µM.

Turning to `O=C(NCc1cccc(F)c1)C1CCN(S(=O)(=O)c2ccc(Br)s2)CC1`, the IC50 was 2.18 µM.

Take `O=C(Nc1ccc2c(c1)OCO2)C1CCN(S(=O)(=O)c2sccc2Br)CC1`: the inhibition result was “inactive”.

For `O=C(NCc1ccc(F)cc1)C1CCN(S(=O)(=O)c2cc(Br)c(Br)s2)CC1`, the inhibition entry is “inactive”.

Turning to `O=C(NCc1ccccc1F)C1CCN(S(=O)(=O)c2ccc(Cl)s2)CC1`, the half-inhibitory concentration (IC50) was 3.97 µM.

As to `O=C(NCc1cccc(F)c1)C1CCN(S(=O)(=O)c2ccc(Br)cc2)CC1`, the IC50 is 11.2 µM.

Regarding `O=C(NCCc1ccc2c(c1)OCO2)C1CCN(S(=O)(=O)c2ccc(Br)s2)CC1`, the inhibition result is “inactive”.

Regarding `O=C(NCCc1ccc2c(c1)OCO2)C1CCN(S(=O)(=O)c2sccc2Br)CC1`, the inhibition result was “inactive”.

As to `O=C(NCc1ccccc1F)C1CCN(S(=O)(=O)c2ccc(Br)s2)CC1`, the concentration for half-maximal inhibition (IC50) is 2.53 µM.

Consider `O=C(NCc1ccc(F)cc1)C1CCN(S(=O)(=O)c2ccc(Br)cc2)CC1`, for which the half-maximal inhibitory concentration (IC50) was 28 µM.

Take `O=C(NCc1cccc(F)c1)C1CCN(S(=O)(=O)c2sccc2Br)CC1`: the concentration for half-maximal inhibition (IC50) is 29.8 µM.

Consider `O=C(NCc1ccccc1F)C1CCN(S(=O)(=O)c2ccc(Br)cc2)CC1`, for which the concentration for half-maximal inhibition (IC50) was 12.7 µM.

`O=C(NCc1ccc(F)cc1)C1CCN(S(=O)(=O)c2sccc2Br)CC1`: the concentration for half-maximal inhibition (IC50) is 69.2 µM.

As to `O=C(NCc1ccccc1F)C1CCN(S(=O)(=O)c2cc(Br)c(Br)s2)CC1`, the inhibition entry was “inactive”.

In the case of `O=C(NCc1ccc2c(c1)OCO2)C1CCN(S(=O)(=O)c2ccc(Br)cc2)CC1`, the IC50 was 7.44 µM.

For `O=C(NCc1ccccc1F)C1CCN(S(=O)(=O)c2sccc2Br)CC1`, the IC50 was 33.7 µM.

As for `O=C(NCc1ccc2c(c1)OCO2)C1CCN(S(=O)(=O)c2cc(Br)c(Br)s2)CC1`, the inhibition result was “inactive”.

For `O=C(NCCc1ccc2c(c1)OCO2)C1CCN(S(=O)(=O)c2cc(Br)c(Br)s2)CC1`, the inhibition entry was “inactive”.

`O=C(NCc1ccc(F)cc1)C1CCN(S(=O)(=O)c2ccc(Cl)s2)CC1`: the half-inhibitory concentration (IC50) is 6.48 µM.

Consider `O=C(Nc1ccc2c(c1)OCO2)C1CCN(S(=O)(=O)c2ccc(Br)s2)CC1`, for which the inhibition entry was “inactive”.

In the case of `O=C(NCc1ccc(F)cc1)C1CCN(S(=O)(=O)c2ccc(Br)s2)CC1`, the IC50 was 3.95 µM.

Turning to `O=C(Nc1ccc2c(c1)OCO2)C1CCN(S(=O)(=O)c2ccc(Cl)s2)CC1`, the inhibition entry was “inactive”.

On to `O=C(NCc1cccc(F)c1)C1CCN(S(=O)(=O)c2cc(Br)c(Br)s2)CC1`, for which the inhibition result is “inactive”.

With `O=C(NCCc1ccc2c(c1)OCO2)C1CCN(S(=O)(=O)c2ccc(Cl)s2)CC1`, the inhibition result is “inactive”.

(Values after PubChem BioAssay AID624163 (Southern Research Specialized Biocontainment Screening …, 2012).)
